Assay results taken from ChEMBL document CHEMBL4190220, “Withanolides from Aeroponically Grown Physalis peruviana and Their Selective Cytotoxicity to Prostate Cancer and Renal Carcinoma Cells” (J Nat Prod, 2017).

Columns and labels:
[1] = system: LNCaP; experiment: Cytotoxicity against human LNCAP cells assessed as reduction in cell viability after 72 hrs by CellTiter96 AQueous one solution cell proliferation assay; format: functional, cell-based
How it was run: (§1)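 MTS viability in RPMI with 5% fetal calf serum, 2.0 mM L-glutamine, nonessential amino acids, 1.0 mM pyruvate, penicillin/streptomycin, 10 mM HEPES and 2-mercaptoethanol. Cells were seeded at 10 000 (LNCaP) or 5000 (others) and grown overnight at 37 °C. Serial dilutions in DMSO went into triplicate wells for 72 h. MTS was read at 490 nm after 2 h. IC50 ± SD from dose–response curves, at least three independent experiments.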

[2] = system: CWR22R; experiment: Cytotoxicity against human 22Rv1 cells assessed as reduction in cell viability after 72 hrs by CellTiter96 AQueous one solution cell proliferation assay; format: functional, cell-based; details: 22Rv1, 72 h; how it was run: as §1
[3] = system: ACHN; experiment: Cytotoxicity against human ACHN cells assessed as reduction in cell viability after 72 hrs by CellTiter96 AQueous one solution cell proliferation assay; format: functional, cell-based; how it was run: as §1
[4] = system: M14; experiment: Cytotoxicity against human M14 cells assessed as reduction in cell viability after 72 hrs by CellTiter96 AQueous one solution cell proliferation assay; format: functional, cell-based; details: M14, 72 h
How it was run: (§2)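 MTS viability in DMEM with 5% fetal calf serum, 2.0 mM L-glutamine, nonessential amino acids, 1.0 mM pyruvate, penicillin/streptomycin, 10 mM HEPES and 2-mercaptoethanol. 5000 cells were grown overnight at 37 °C. Serial DMSO dilutions went into triplicate wells for 72 h. MTS absorbance was read at 490 nm after 2 h. IC50 ± SD from at least three independent dose–response experiments.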

[5] = system: SK-MEL-28; experiment: Cytotoxicity against human SK-MEL-28 cells assessed as reduction in cell viability after 72 hrs by CellTiter96 AQueous one solution cell proliferation assay; format: functional, cell-based; details: SK-MEL-28, 72 h; how it was run: as §2
[6] = system: HFF; experiment: Cytotoxicity against HFF cells assessed as reduction in cell viability after 72 hrs by CellTiter96 AQueous one solution cell proliferation assay; format: cell-based; details: Homo sapiens; how it was run: as §1

SMILES	IC50 [1] [nM]	IC50 [2] [nM]	IC50 [3] [nM]	IC50 [4] [nM]	IC50 [5] [nM]	IC50 [6] [nM]
CC1=C(C)C(=O)O[C@@H]([C@](C)(O)[C@]2(O)CC[C@@]3(O)[C@@H]4C[C@H]5O[C@]56CC=CC(=O)[C@]6(C)[C@H]4CC[C@]23C)C1 [WITHANOLIDE E]	60	70	460	> 2000	> 2000	> 2000
CC1=C(C)[C@H](O)[C@H]([C@](C)(O)[C@]2(O)CC[C@@]3(O)[C@@H]4C[C@H]5O[C@]56CC=CC(=O)[C@]6(C)[C@H]4CC[C@]23C)OC1=O	> 2000	890	> 2000	> 2000	> 2000	> 2000
C[C@H]1C[C@H]([C@](C)(O)[C@]2(O)CC[C@@]3(O)[C@@H]4C[C@H]5O[C@]56CC=CC(=O)[C@]6(C)[C@H]4CC[C@]23C)OC(=O)[C@@H]1C	290	210	> 2000	> 2000	> 2000	> 2000
CC1=C(C)C(=O)O[C@@H]([C@](C)(O)[C@]2(O)CC[C@@]3(O)[C@@H]4CC=C5CC=CC(=O)[C@]5(C)[C@H]4CC[C@]23C)C1 [WITHANOLIDE F]	130	70	> 2000	> 2000	> 2000	> 2000
CC1=C(C)C(=O)O[C@@H]([C@](C)(O)[C@]2(O)CC[C@@]3(O)[C@@H]4C[C@H]5O[C@]56[C@@H](O)C=CC(=O)[C@]6(C)[C@H]4CC[C@]23C)C1	160	90	> 2000	> 2000	> 2000	> 2000
